Measured values from ChEMBL document CHEMBL4340525, “Tumor-Targeted Delivery of 6-Diazo-5-oxo-l-norleucine (DON) Using Substituted Acetylated Lysine Prodrugs” (J Med Chem, 2019).

Legend:
[1] = Stability in human liver S9 fraction assessed as parent compound remaining at 1 uM measured after 1 hr by LC-MS/MS analysis; format: ADME, subcellular; conditions: read-out: Stability
Method in brief: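 Human liver microsomes (0.2 mg/mL protein) or S9 fraction (0.5 mg/mL) were incubated with prodrug at 1 µM final, 37 °C, 1 h with shaking. Reactions were quenched in triplicate with three volumes acetonitrile containing losartan. Parent remaining was taken from analyte/internal-standard peak-area ratio by UHPLC-MS/MS.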

[2] = Stability in swine jejunum assessed as parent compound remaining at 20 uM measured after 1 hr by LC-MS/MS analysis; format: ADME, tissue-based, Sus scrofa; conditions: pig
Method in brief: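 Washed swine jejunum was diluted 10-fold in 0.1 M potassium phosphate buffer and probe-sonicated. Prodrug was spiked at 20 µM final and incubated 1 h at 37 °C with orbital shaking. Triplicate quench in acetonitrile with losartan internal standard. Percent parent remaining by LC-MS/MS peak-area ratio.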

[3] = Prodrug conversion in human plasma suspended with human DU4475 cells assessed as 6-diazo-5-oxo-L-norleucine formation at 20 uM measured after 1 hr by LC-MS/MS analysis; format: ADME, cell-free
Method in brief: (§1)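 Cells were grown in RPMI 1640 with 10% FBS, washed in DPBS and resuspended in human plasma at 10 million cells/mL. After 5 min preincubation at 37 °C, compound was added at 20 µM final for 1 h. The mix was centrifuged at 10 000g and the washed pellet and plasma were quantified separately. DON was read by LC-MS/MS after dabsyl chloride derivatisation, intact prodrug directly. Standard curves were made in naive cells or plasma.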

[4] = Stability in human plasma suspended with human P493B cells at 20 uM measured after 1 hr by LC-MS/MS analysis; format: ADME, cell-free; method in brief: as §1
[5] = Prodrug conversion in human H69 cells suspended in human plasma assessed as 6-diazo-5-oxo-L-norleucine formation at 20 uM measured after 1 hr by LC-MS/MS analysis; format: ADME, cell-based; conditions: nci-h69, 1 h; method in brief: as §1
[6] = Prodrug conversion in human DU4475 cells suspended in human plasma assessed as 6-diazo-5-oxo-L-norleucine formation at 20 uM measured after 1 hr by LC-MS/MS analysis; format: ADME, cell-based; conditions: du-4475, 1 h; method in brief: as §1
[7] = Prodrug conversion in human P493B cells suspended in human plasma assessed as deacetylation by measuring (6a) (S)-2-{(S)-2-[(Adamantane-1-carbonyl)-amino]-6-amino-hexanoylamino}-6-diazo-5-oxo-hexanoic acid isopropyl ester formation measured after 1 hr by HRMS analysis; format: ADME, cell-based
Method in brief: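 Metabolite identification: compound was incubated 1 h with 10 million P493B cells suspended in 1 mL human plasma. Cell pellets were collected and metabolites identified by HRMS.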

Procathepsin L = Procathepsin L (Homo sapiens, UniProt P07711); assay: Stability of the compound assessed as recombinant human cathepsin L-mediated compound hydrolysis by measuring parent compound remaining at 1 uM measured after 3 hrs by UHPLC-MS analysis; format: ADME
Sequence of Procathepsin L (P07711 whole entry): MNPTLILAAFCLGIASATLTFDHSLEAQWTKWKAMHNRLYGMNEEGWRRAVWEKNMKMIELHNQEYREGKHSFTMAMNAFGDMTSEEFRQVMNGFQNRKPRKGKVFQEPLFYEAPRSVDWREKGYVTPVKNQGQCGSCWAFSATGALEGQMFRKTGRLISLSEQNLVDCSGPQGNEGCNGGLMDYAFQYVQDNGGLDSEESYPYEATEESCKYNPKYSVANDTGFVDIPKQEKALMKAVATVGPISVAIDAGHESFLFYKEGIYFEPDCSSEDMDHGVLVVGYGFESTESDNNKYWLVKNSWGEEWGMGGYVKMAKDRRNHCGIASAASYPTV
Method in brief: (§2)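 Compound at 1 µM was incubated at 37 °C with shaking in 50 mM MES pH 6 with 5 mM DTT. Recombinant human enzyme final levels: HDAC2 10 µg/mL, cathepsin B 1 µg/mL, cathepsin L 0.1 µg/mL, alone or cathepsins B+L combined. Aliquots were quenched in methanol with losartan at 0.25, 0.5, 1 and 3 h. Parent remaining by Q-TOF LC-MS.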

Homo sapiens = species on record: Homo sapiens; assay: Stability of the compound assessed as recombinant human cathepsin L/cathepsin B-mediated compound hydrolysis by measuring parent compound remaining at 1 uM measured after 3 hrs by UHPLC-MS analysis; method in brief: as §2
[8] = Ratio of 6-diazo-5-oxo-L-norleucine EC50 to test compound EC50 for human P493B cells; format: functional
[9] = Stability of the compound in wild-type C57BL/6 mouse plasma assessed as de-esterification of carboxyl ester measured after 60 mins by HRMS analysis; format: ADME, cell-free; conditions: 1 h
[10] = Drug level in mouse EL4 cells implanted in CES1-deficient C57BL/6 mouse assessed as tumor cell to plasma ratio at 3.2 mg/kg, sc administered as single dose measured after 1 hr by LC-MS/MS analysis; format: ADME, organism-based
[11] = Cmax in CES1-deficient C57BL/6 mouse plasma implanted with mouse EL4 cells at 3.2 mg/kg, sc administered as single dose by LC-MS/MS analysis; format: ADME, organism-based; set-up: dose 3.2 mg/kg, route subcutaneous
Method in brief: (§3)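 Male and female C57BL/6 CES1-/- mice, 6–8 weeks old, carried flank EL4 tumours from SC injection of 1 × 10^6 cells in PBS. Dosing began at about 400 mm3 mean tumour volume. Each mouse got one SC dose of 3.2 mg/kg (1 mg/kg DON equivalent) in ethanol/Tween 80/saline 5:10:85. Plasma, jejunum and tumour were taken at set times, n = 3 per time point. Prodrug and dabsyl-derivatised DON were measured by LC-MS/MS. Noncompartmental analysis: Cmax and Tmax observed, AUClast by log-linear trapezoidal rule.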

[12] = Cmax in CES1-deficient C57BL/6 mouse jejunum implanted with mouse EL4 cells at 3.2 mg/kg, sc administered as single dose by LC-MS/MS analysis; format: ADME, organism-based; set-up: dose 3.2 mg/kg, route subcutaneous; conditions: in vivo, BLD = below limit of detection; method in brief: as §3
[13] = Tmax in CES1-deficient C57BL/6 mouse tumor implanted with mouse EL4 cells at 3.2 mg/kg, sc administered as single dose by LC-MS/MS analysis; format: ADME, organism-based, Neoplasm; method in brief: as §3
[14] = AUC (0 to t) in CES1-deficient C57BL/6 mouse plasma implanted with mouse EL4 cells at 3.2 mg/kg, sc administered as single dose by LC-MS/MS analysis; format: ADME, organism-based; method in brief: as §3
[15] = Cmax in CES1-deficient C57BL/6 mouse plasma implanted with mouse EL4 cells assessed as 6-diazo-5-oxo-L-norleucine level at 3.2 mg/kg, sc administered as single dose by LC-MS/MS analysis; format: ADME, organism-based; set-up: dose 3.2 mg/kg, route subcutaneous; conditions: in vivo; method in brief: as §3
[16] = Tmax in CES1-deficient C57BL/6 mouse tumor implanted with mouse EL4 cells assessed as 6-diazo-5-oxo-L-norleucine level at 3.2 mg/kg, sc administered as single dose by LC-MS/MS analysis; format: ADME, organism-based, Neoplasm; conditions: in vivo; method in brief: as §3
[17] = Ratio of AUC (0 to t) in tumor to jejunum of CES1-deficient C57BL/6 mouse implanted with mouse EL4 cells assessed as 6-diazo-5-oxo-L-norleucine level at 3.2 mg/kg, sc administered as single dose by LC-MS/MS analysis; format: ADME, organism-based; conditions: in vivo
Method in brief: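 Tissue-to-tissue ratios of DON AUClast came from noncompartmental analysis. EL4-bearing CES1-/- C57BL/6 mice received one SC dose of 3.2 mg/kg (1 mg/kg DON equivalent) in ethanol/Tween 80/saline 5:10:85. Tumour, jejunum and plasma were sampled over time, n = 3 mice per time point. DON was read by LC-MS/MS after dabsyl chloride derivatisation.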

[18] = Stability in mouse plasma assessed as parent compound remaining at 20 uM measured after 1 hr by LC-MS/MS analysis
[19] = Stability in swine plasma assessed as parent compound remaining at 20 uM measured after 1 hr by LC-MS/MS analysis; conditions: Sus scrofa, pig
[20] = Stability in human plasma assessed as parent compound remaining at 20 uM measured after 1 hr by LC-MS/MS analysis

With `CC(=O)NCCCC[C@H](NC(=O)C12CC3CC(CC(C3)C1)C2)C(=O)N[C@@H](CCC(=O)C=[N+]=[N-])C(=O)OC(C)C` the remaining at 1 h, 1 µM [1] was 100%, the Stability [2] was greater than 50% and the Drug metabolism [3] was 0.25 to 0.5 µM. The Stability [4] was “Stable”, the Drug metabolism [5] was 9.95 µM and the Drug metabolism [6] was 11.8 µM. For the same molecule, the Drug metabolism [7] was “Metabolite_Detected”, the Stability (Procathepsin L) was 36% and the Stability (Homo sapiens) was 9%. For the same molecule, the “Ratio EC50” value [8] was 2, the Stability [9] was “Unstable” and the Kp at 1 h [10] was 16. For the same molecule, the Cmax [11] was 820 nM, the Cmax [12] was “Bld” and the Tmax [13] was 30 min. For the same molecule, the AUC(0-t) [14] was 0.4 µM·h, the Cmax [15] was 440 nM and the Tmax [16] was 60 min. The “Ratio AUC” value [17] was 11, the Stability [18] was 0% and the Stability [19] was 108%. The Stability [20] was 107%.
